According to ChEMBL document CHEMBL1127294, “Development of a model for the delta opioid receptor pharmacophore. 1. Conformationally restricted Tyr1 replacements in the cyclic delta receptor selective tetrapeptide Tyr-c[D-Cys-Phe-D-Pen]OH (JOM-13)” (J Med Chem, 1994):
Peptide text beside a SMILES is read from it.

Columns and labels:
Mu-type opioid receptor [1] = biological target: T1, Mu-type opioid receptor (Cavia porcellus, UniProt P97266); assay: Displacement of [3H]DAMGO from mu opioid receptor of guinea pig brain membrane
Mu-type opioid receptor [2] = biological target: T1, Mu-type opioid receptor; assay: Inhibitory concentration of compound against mu opioid receptor in guinea pig ileum assay; format: tissue-based
In short: (§1)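 Electrically stimulated tissue in Krebs bicarbonate, 37 °C, 95% O2/5% CO2, 0.1 Hz, supramaximal voltage. MVD used male ICR mouse vas deferens, Mg-free buffer, 0.5 g tension, 2.0 ms pulses. GPI used male Hartley guinea pig ileum myenteric plexus strips, 1 g tension, 0.4 ms pulses. Cumulative agonist doses, 3 min each. IC50 from Hill fit to mean inhibition data, 2–4 tissues.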

[3] = biological target: Opioid receptors; mu & delta (UniProt P41143+P35372); assay: Ratio of IC50 against mu opioid to IC50 against delta opioid receptor; in short: as §1
[4] = biological target: Delta-type opioid receptor (Mus musculus, UniProt P32300); assay: Inhibitory concentration against delta opioid receptor in mouse vas deferens assay; format: tissue-based; in short: as §1
Sequence of Delta-type opioid receptor (P32300 whole entry): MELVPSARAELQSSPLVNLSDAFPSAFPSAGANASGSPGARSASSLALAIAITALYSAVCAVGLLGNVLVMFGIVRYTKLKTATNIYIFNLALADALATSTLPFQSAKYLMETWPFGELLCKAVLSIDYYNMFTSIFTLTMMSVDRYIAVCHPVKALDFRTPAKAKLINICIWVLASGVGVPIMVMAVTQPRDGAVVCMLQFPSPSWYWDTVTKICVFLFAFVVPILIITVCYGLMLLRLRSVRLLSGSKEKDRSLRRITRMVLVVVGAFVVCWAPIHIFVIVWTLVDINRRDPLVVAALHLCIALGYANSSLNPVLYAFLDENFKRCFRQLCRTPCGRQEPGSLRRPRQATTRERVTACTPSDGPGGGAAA

T1 sequence (P97266 whole entry): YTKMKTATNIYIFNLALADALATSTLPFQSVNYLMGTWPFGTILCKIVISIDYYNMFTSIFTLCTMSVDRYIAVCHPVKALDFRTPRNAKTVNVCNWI
Sequence of Opioid receptors; mu & delta (P35372 whole entry, looked up): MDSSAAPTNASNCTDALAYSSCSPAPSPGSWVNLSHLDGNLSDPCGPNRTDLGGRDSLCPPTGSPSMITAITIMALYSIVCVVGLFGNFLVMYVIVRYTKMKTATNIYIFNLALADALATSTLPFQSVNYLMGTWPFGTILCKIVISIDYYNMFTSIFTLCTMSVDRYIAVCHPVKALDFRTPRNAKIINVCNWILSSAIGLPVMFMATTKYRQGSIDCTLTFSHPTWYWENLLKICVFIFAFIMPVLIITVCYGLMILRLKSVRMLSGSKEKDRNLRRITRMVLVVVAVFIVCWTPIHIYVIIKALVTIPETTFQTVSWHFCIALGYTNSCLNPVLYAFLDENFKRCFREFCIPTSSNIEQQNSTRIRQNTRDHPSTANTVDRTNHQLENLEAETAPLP
Sequence of Opioid receptors; mu & delta (P41143 whole entry, looked up): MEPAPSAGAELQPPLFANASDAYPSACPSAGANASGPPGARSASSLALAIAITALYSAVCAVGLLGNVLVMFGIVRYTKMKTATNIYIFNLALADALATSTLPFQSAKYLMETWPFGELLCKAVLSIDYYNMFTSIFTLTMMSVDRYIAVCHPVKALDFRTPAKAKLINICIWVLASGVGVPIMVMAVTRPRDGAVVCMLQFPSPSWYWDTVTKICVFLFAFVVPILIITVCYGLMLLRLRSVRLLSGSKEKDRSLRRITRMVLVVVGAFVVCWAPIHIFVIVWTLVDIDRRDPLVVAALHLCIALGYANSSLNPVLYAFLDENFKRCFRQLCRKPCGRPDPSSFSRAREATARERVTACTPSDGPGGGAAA

Row | Structure (SMILES) | Ki (Mu-type opioid receptor [1]) | IC50 (Mu-type opioid receptor [2]) | Ratio [3] | IC50 [4]
1 | CC1(C)SSC[C@H](NC(=O)C2NCC[C@@H]2c2ccc(O)cc2)C(=O)N[C@@H](Cc2ccccc2)C(=O)N[C@@H]1C(=O)O (single isomer, unassigned) | 10000 nM |  |  | 
2 | CC1(C)SSC[C@H](NC(=O)[C@H]2NCC[C@@H]2c2ccc(O)cc2)C(=O)N[C@@H](Cc2ccccc2)C(=O)N[C@@H]1C(=O)O | 110 nM | 770 nM | 480 | 1.6 nM
3 | CC1(C)SSC[C@H](NC(=O)[C@]2(N)CCc3cc(O)ccc3C2)C(=O)N[C@@H](Cc2ccccc2)C(=O)N[C@@H]1C(=O)O | 230 nM | 1800 nM | 16 | 110 nM
4 | CC1(C)SSC[C@H](NC(=O)[C@@]2(N)Cc3ccc(O)cc3C2)C(=O)N[C@@H](Cc2ccccc2)C(=O)N[C@@H]1C(=O)O | 840 nM | > 10000 nM | > 29 | 340 nM
5 | CC1(C)SSC[C@H](NC(=O)[C@@H]2Cc3ccc(O)cc3CN2)C(=O)N[C@@H](Cc2ccccc2)C(=O)N[C@@H]1C(=O)O (HELM PEPTIDE1{[O=C([C@@H]1Cc2ccc(O)cc2CN1)[*:2]].C.F.[Pen]}$PEPTIDE1,PEPTIDE1,2:R3-4:R3$$$V2.0) | > 10000 nM |  |  | 
6 | CC1(C)SSC[C@H](NC(=O)C2(N)CCc3cc(O)ccc3C2)C(=O)N[C@@H](Cc2ccccc2)C(=O)N[C@@H]1C(=O)O (single isomer, unassigned) | 310 nM | 4300 nM | 13 | 340 nM
7 | CC1(C)SSC[C@H](NC(=O)[C@@](C)(N)Cc2ccc(O)cc2)C(=O)N[C@@H](Cc2ccccc2)C(=O)N[C@@H]1C(=O)O (HELM PEPTIDE1{[C[C@](N)(Cc1ccc(O)cc1)C(=O)[*:2]].C.F.[Pen]}$PEPTIDE1,PEPTIDE1,2:R3-4:R3$$$V2.0) | > 10000 nM |  |  | 
8 | CC1(C)SSC[C@H](NC(=O)C2(N)Cc3ccc(O)cc3C2)C(=O)N[C@@H](Cc2ccccc2)C(=O)N[C@@H]1C(=O)O (single isomer, unassigned) | > 10000 nM |  |  | 
9 | CC1(C)SSC[C@H](NC(=O)[C@@H](N)Cc2ccc(O)cc2)C(=O)N[C@@H](Cc2ccccc2)C(=O)N[C@@H]1C(=O)O |  |  |  | 4.2 nM
10 | CC1(C)SSC[C@H](NC(=O)C2NCC[C@H]2c2ccc(O)cc2)C(=O)N[C@@H](Cc2ccccc2)C(=O)N[C@@H]1C(=O)O (single isomer, unassigned) | 4440 nM |  |  | 
11 | CC1(C)SSC[C@H](NC(=O)[C@H]2NCC[C@H]2c2ccc(O)cc2)C(=O)N[C@@H](Cc2ccccc2)C(=O)N[C@@H]1C(=O)O | 720 nM | 12000 nM | 160 | 75 nM
